The results in this text go back to ChEMBL document CHEMBL1124381, “Studies on angiotensin converting enzyme inhibitors. 4. Synthesis and angiotensin converting enzyme inhibitory activities of 3-acyl-1-alkyl-2-oxoimidazolidine-4-carboxylic acid derivatives” (J Med Chem, 1989).

Values joined by “and” are separate entries in the source; they are usually repeats but may differ in a detail not shown here. Equal values may be shown once.

The subject of experiment [1] is Rattus norvegicus. Kind of experiment: Maximum inhibitory effect on Angiotensin I induced pressor responses in anesthetized normotensive rats with 10 ug/kg dose of compound given intra venously. Type of experiment: functional.
Experiment [2] concerns Rattus norvegicus. Kind of experiment: Maximum inhibitory effect of on Angiotensin I induced pressor responses in anesthetized normotensive rats with 1.0 mg/Kg dose of compound given perorally. The conditions noted are these: po. Type of experiment: functional. An outline of the steps:
(§1)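 Male Wistar slc rats, 300-400 g, anesthetized, fasted 18-20 h. Drug given orally in distilled water once a constant angiotensin I pressor rise was confirmed. […] ID50 from a linear regression curve. Maximum inhibition reported.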

The test system of experiment [3] is Rattus norvegicus. As to the kind of experiment: Initial systolic blood pressure in spontaneously hypertensive rats after administration of 5 mg/kg of compound perorally. The experiment is classed as functional, Artery. To be noted: route oral. An outline of the steps: (§2)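 Male NCrj SHRs, 18-22 weeks old, about 350 g, baseline systolic pressure 180-200 mmHg, fasted 18-20 h. Drug given orally in distilled water at 1, 2, 5 or 10 mg/kg; vehicle 4 mL/kg. Systolic pressure by tail plethysmograph. Initial value, maximum, time of maximum, change and duration of significant fall recorded; mean ± SE.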

Experiment [4] relates to Rattus norvegicus. As to the kind of experiment: Maximum inhibitory effect of on Angiotensin I induced pressor responses in anesthetized normotensive rats with 0.2 mg/Kg dose of compound given perorally. Type of experiment: functional. To be noted: po. An outline of the steps:
as §1

The test system of experiment [5] is Rattus norvegicus. Kind of experiment: The time required for the maximal fall in blood pressure after administration of the compound. Type of experiment: functional. An outline of the steps:
as §2

For experiment [6], the species on record is Rattus norvegicus. As to the kind of experiment: Change in systolic blood pressure. The experiment is classed as functional, Artery. In outline:
as §2

Experiment [7] concerns Rattus norvegicus. As to the kind of experiment: Initial systolic blood pressure in spontaneously hypertensive rats after administration of 1 mg/kg of compound perorally. The conditions noted are these: route oral. The experiment is classed as functional, Artery. An outline of the steps: as §2
The species entered for experiment [8] is Rattus norvegicus. Kind of experiment: The duration time of the hypotensive effect showing statistically significant difference from initial value was determined. The experiment is classed as functional. An outline of the steps: as §2
For experiment [9], the species on record is Rattus norvegicus. As to the kind of experiment: Inhibitory effect of on Angiotensin I induced pressor responses in normotensive rats when given perorally. Type of experiment: functional. To be noted: po, read-out: ID50 (the source's name). An outline of the steps: as §1
The subject of experiment [10] is Rattus norvegicus. Kind of experiment: Initial systolic blood pressure in spontaneously hypertensive rats after administration of 10 mg/kg of compound perorally. Type of experiment: functional, Artery. To be noted: route oral. An outline of the steps:
as §2

Experiment [11] has as its system Rattus norvegicus. Kind of experiment: Initial systolic blood pressure in spontaneously hypertensive rats after administration of 2 mg/kg of compound perorally. The experiment is classed as functional, Artery. To be noted: route oral. An outline of the steps:
as §2

In experiment [12] the test system is Rattus norvegicus. Kind of experiment: Maximum inhibitory effect of on Angiotensin I induced pressor responses in anesthetized normotensive rats with 0.5 mg/Kg dose of compound given perorally. The experiment is classed as functional. The conditions noted are these: po. In outline:
as §1

Experiment [13] relates to Rattus norvegicus. Kind of experiment: Maximum effect on systolic blood pressure in spontaneously hypertensive rats after administration of 1 mg/kg of compound perorally. Type of experiment: functional, Artery. To be noted: route oral. An outline of the steps: as §2
In experiment [14] the test system is Rattus norvegicus. As to the kind of experiment: Maximum effect on systolic blood pressure in spontaneously hypertensive rats after administration of 5 mg/kg of compound perorally. Type of experiment: functional, Artery. The conditions noted are these: route oral. An outline of the steps:
as §2

Experiment [15] has as its system Rattus norvegicus. Kind of experiment: Maximum inhibitory effect on Angiotensin I induced pressor responses in anesthetized normotensive rats with 0.2 mg/Kg dose of compound given perorally. Type of experiment: functional. To be noted: po. In outline:
as §1

The species named for experiment [16] is Rattus norvegicus. As to the kind of experiment: Inhibitory effect on Angiotensin I induced pressor responses in normotensive rats when given perorally. Type of experiment: functional. The conditions noted are these: po, read-out: ID50 (the source's name). In outline:
as §1

Experiment [17] relates to Rattus norvegicus. Kind of experiment: Maximum effect on systolic blood pressure in spontaneously hypertensive rats after administration of 2 mg/kg of compound perorally. The experiment is classed as functional, Artery. The conditions noted are these: route oral. An outline of the steps: as §2
Experiment [18] deals with Rattus norvegicus. Kind of experiment: Maximum effect on systolic blood pressure in spontaneously hypertensive rats after administration of 10 mg/kg of compound perorally. The experiment is classed as functional, Artery. To be noted: route oral. In outline:
as §2

Experiment [19] relates to Rattus norvegicus. Kind of experiment: Maximum inhibitory effect on Angiotensin I induced pressor responses in anesthetized normotensive rats with 0.5 mg/Kg dose of compound given perorally. The experiment is classed as functional. The conditions noted are these: po. In outline: as §1
Experiment [20] concerns Rattus norvegicus. Kind of experiment: Maximum inhibitory effect on Angiotensin I induced pressor responses in anesthetized normotensive rats with 1.0 mg/Kg dose of compound given perorally. Type of experiment: functional. To be noted: po. In outline:
as §1

The subject of experiment [21] is Rattus norvegicus. Kind of experiment: Maximum inhibitory effect on Angiotensin I induced pressor responses in anesthetized normotensive rats with 10 ug/kg dose of compound given intravenously. Type of experiment: functional. The conditions noted are these: iv.

The inhibition in vivo is the change of the read-out against control, counted positive when it falls. On to `C[C@H](N[C@@H](CCc1ccccc1)C(=O)O)C(=O)N1C(=O)N(Cc2ccccc2)C[C@H]1C(=O)O`, for which the inhibition in vivo at 0.01 mg/kg in the experiment on Rattus norvegicus [1] is 39%.

As to `CCCCCCCC[C@H](N[C@@H](C)C(=O)N1C(=O)N(C)C[C@H]1C(=O)O)C(=O)O`, in the experiment on Rattus norvegicus [2], the inhibition in vivo at 1 mg/kg was determined as 18.4%. Besides, the inhibition in vivo at 0.01 mg/kg in the experiment with Rattus norvegicus [1] came to 53.4%.

Consider `CCCCCCCC[C@H](N[C@@H](C)C(=O)N1C(=O)N(Cc2ccccc2)C[C@H]1C(=O)O)C(=O)O`, for which, in the experiment with Rattus norvegicus [1], the inhibition in vivo at 0.01 mg/kg stood at 41%.

For the compound `CCCCCCCC[C@H](N[C@@H](C)C(=O)N1C(=O)N(C)C[C@H]1C(=O)O)C(=O)OCC`, in the experiment with Rattus norvegicus [2], the inhibition in vivo at 1 mg/kg stood at 56.2%.

`CCOC(=O)[C@H](CCc1ccccc1)N[C@@H](C)C(=O)N1C(=O)N(C)C[C@H]1C(=O)O`: the Systolic blood pressure is 191.4 mmHg and 164.3 mmHg in the experiment with Rattus norvegicus [3] (5 mg/kg); 190 mmHg and 190.8 mmHg with Rattus norvegicus [7] (1 mg/kg); 192 mmHg in the experiment on Rattus norvegicus [10]; 165.8 mmHg and 192.5 mmHg in the experiment with Rattus norvegicus [11] (2 mg/kg). Moreover, the inhibition in vivo at 0.2 mg/kg in the experiment on Rattus norvegicus [4] worked out at 52%. The Time with Rattus norvegicus [5] was 3 h and 6 h. In addition, the Change in the experiment filed under Rattus norvegicus [6] was -25 [middle of 4 runs]. Further, the Duration in the experiment listed under Rattus norvegicus [8] was more than 9 h. Also, in the experiment filed under Rattus norvegicus [9], the ED50 amounted to 0.24 mg/kg. In addition, the inhibition in vivo at 0.5 mg/kg in the experiment with Rattus norvegicus [12] was found to be 62.7%.

`CCOC(=O)[C@H](CCc1ccccc1)N[C@@H](C)C(=O)N1CCC[C@H]1C(=O)O`: the Systolic blood pressure with Rattus norvegicus [13] worked out at 178.3 mmHg; in the experiment on Rattus norvegicus [3], 190 mmHg; in the experiment on Rattus norvegicus [14], 166.7 mmHg; with Rattus norvegicus [7], 190.8 mmHg; with Rattus norvegicus [17], 168.6 mmHg; with Rattus norvegicus [10], 193.3 mmHg. The figures for the Systolic blood pressure with Rattus norvegicus [11] and in the experiment with Rattus norvegicus [18] were 192.9 mmHg and 165 mmHg, respectively. Besides, in the experiment with Rattus norvegicus [5], the Time is 3 h and 6 h. Further, the inhibition in vivo at 0.2 mg/kg in the experiment on Rattus norvegicus [15] stood at 42.9%. Moreover, the ED50 in the experiment listed under Rattus norvegicus [16] worked out at 0.3 mg/kg. Also, the Change in the experiment filed under Rattus norvegicus [6] is -23.3 [middle of 4 runs]. This compound displayed a Duration in the experiment filed under Rattus norvegicus [8] of more than 9 h. In addition, in the experiment with Rattus norvegicus [19], the inhibition in vivo at 0.5 mg/kg amounted to 50.5%. Besides, in the experiment on Rattus norvegicus [20], the inhibition in vivo at 1 mg/kg was 69.8%.

As for `C[C@H](N[C@@H](CCc1ccccc1)C(=O)O)C(=O)N1C(=O)N(C)C[C@H]1C(=O)O`, the inhibition in vivo at 0.2 mg/kg in the experiment on Rattus norvegicus [4] is -7.2%. The inhibition in vivo at 1 mg/kg in the experiment on Rattus norvegicus [2] worked out at 26.3%. Further, the inhibition in vivo at 0.01 mg/kg in the experiment on Rattus norvegicus [1] amounted to 62.4%.

With `C[C@H](N[C@@H](CCc1ccccc1)C(=O)O)C(=O)N1CCC[C@H]1C(=O)O` [ENALAPRILAT ANHYDROUS], the inhibition in vivo at 0.01 mg/kg with Rattus norvegicus [21] came out at 54.5%.
